Test results taken from ChEMBL document CHEMBL3808334, “Synthesis and in vitro evaluation of novel triazine analogues as anticancer agents and their interaction studies with bovine serum albumin” (Eur J Med Chem, 2016).

Columns and labels:
Type in all cases: functional
[1] = Growth inhibition of human RXF393 cells assessed as cell growth at 10^-4 M incubated for 48 hrs by sulforhodamine B assay; settings: RXF 393, 48 h, read-out: Activity
MDA-MB-468 = test: Growth inhibition of human MDA-MB-468 cells assessed as cell growth at 10^-4 M incubated for 48 hrs by sulforhodamine B assay; settings: MDA-MB-468, 48 h, read-out: Activity
[2] = Growth inhibition of human MOLT4 cells incubated for 48 hrs by sulforhodamine B assay; settings: MOLT-4, 48 h
In short: (§1)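 Cells were plated at 5,000–40,000 per well according to doubling time and preincubated 24 h at 37 °C in 5% CO2; time-zero plates were then TCA-fixed. Five concentrations (10-fold or ½-log dilutions, DMSO stock) were incubated 48 h. Cells were TCA-fixed, stained with 0.4% SRB and read at 515 nm. GI50 was taken where [(Ti−Tz)/(C−Tz)]×100 = 50.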

KM12 = test: Growth inhibition of human KM12 cells incubated for 48 hrs by sulforhodamine B assay; settings: KM12, 48 h; in short: as §1
[3] = Growth inhibition of human SKOV3 cells assessed as cell growth at 10^-8 M incubated for 48 hrs by sulforhodamine B assay; settings: SK-OV-3, 48 h, read-out: Activity
SR = test: Growth inhibition of human SR cells assessed as cell growth at 10^-7 M incubated for 48 hrs by sulforhodamine B assay; settings: read-out: Activity
MDA-MB-231 = test: Growth inhibition of human MDA-MB-231 cells assessed as cell growth at 10^-5 M incubated for 48 hrs by sulforhodamine B assay; settings: MDA-MB-231, 48 h, read-out: Activity
[4] = Growth inhibition of human BT549 cells assessed as cell growth at 10^-5 M incubated for 48 hrs by sulforhodamine B assay; settings: BT-549, 48 h, read-out: Activity
In short: (§2)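 Five-dose assay: five concentrations from 10-fold or ½-log serial dilutions. Cells are plated at 5,000–40,000 per well according to doubling time, grown 24 h, then exposed 48 h at 37 °C, 5% CO₂. Fixed with cold 50% TCA (final addition) for 60 min at 4 °C and stained with 0.4% SRB in 1% acetic acid. Bound dye is solubilized in 10 mM Tris base and read at 515 nm. GI₅₀ is where [(Ti−Tz)/(C−Tz)]×100 = 50, with a time-zero plate as Tz.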

NCI-H460 [5] = test: Growth inhibition of human NCI-H460 cells assessed as cell growth at 10^-4 M incubated for 48 hrs by sulforhodamine B assay; settings: NCI-H460, 48 h, read-out: Activity
[6] = Growth inhibition of human SF295 cells assessed as cell growth at 10^-7 M incubated for 48 hrs by sulforhodamine B assay; settings: SF-295, 48 h, read-out: Activity
[7] = Growth inhibition of human SNB19 cells assessed as cell growth at 10^-7 M incubated for 48 hrs by sulforhodamine B assay; settings: SNB-19, 48 h, read-out: Activity
Malme-3M = test: Growth inhibition of human MALME-3M cells assessed as cell growth at 10^-4 M incubated for 48 hrs by sulforhodamine B assay; settings: read-out: Activity
NCI/ADR-RES = test: Growth inhibition of human NCI/ADR-RES cells assessed as cell growth at 10^-4 M incubated for 48 hrs by sulforhodamine B assay; settings: read-out: Activity
SN12C = test: Growth inhibition of human SN12C cells assessed as cell growth at 10^-7 M incubated for 48 hrs by sulforhodamine B assay; settings: read-out: Activity
M14 = test: Growth inhibition of human M14 cells assessed as cell growth at 10^-8 M incubated for 48 hrs by sulforhodamine B assay; settings: M14, 48 h, read-out: Activity
MDA-MB-435 = test: Growth inhibition of human MDA-MB-435 cells assessed as cell growth at 10^-6 M incubated for 48 hrs by sulforhodamine B assay; settings: MDA-MB-435, 48 h, read-out: Activity
SK-MEL-5 = test: Growth inhibition of human SK-MEL-5 cells assessed as cell growth at 10^-6 M incubated for 48 hrs by sulforhodamine B assay; settings: SK-MEL-5, 48 h, read-out: Activity
786-0 = test: Growth inhibition of human 786-0 cells assessed as cell growth at 10^-6 M incubated for 48 hrs by sulforhodamine B assay; settings: 786-0, 48 h, read-out: Activity; in short: as §2
[8] = Growth inhibition of human Hs 578T cells assessed as cell growth at 10^-6 M incubated for 48 hrs by sulforhodamine B assay; settings: read-out: Activity
[9] = Growth inhibition of human BT549 cells assessed as cell growth at 10^-6 M incubated for 48 hrs by sulforhodamine B assay; settings: BT-549, 48 h, read-out: Activity; in short: as §2
NCI-H226 = test: Growth inhibition of human NCI-H226 cells assessed as cell growth at 10^-5 M incubated for 48 hrs by sulforhodamine B assay; settings: NCI-H226, 48 h, read-out: Activity
[10] = Growth inhibition of human OVCAR8 cells assessed as cell growth at 10^-5 M incubated for 48 hrs by sulforhodamine B assay; settings: OVCAR-8, 48 h, read-out: Activity
A549 = test: Growth inhibition of human A549/ATCC cells assessed as cell growth at 10 uM incubated for 48 hrs by sulforhodamine B assay; settings: A549, 48 h, read-out: Activity
In short: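 One-dose screen at 10 µM final. Cells are plated at 5,000–40,000 per well according to doubling time and preincubated 24 h at 37 °C, 5% CO₂. Compound (DMSO stock diluted in medium with 50 µg/ml gentamicin) is then added for 48 h. Growth percent is read by sulforhodamine B staining, absorbance at 515 nm.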

[11] = Growth inhibition of human HOP62 cells assessed as cell growth at 10 uM incubated for 48 hrs by sulforhodamine B assay; settings: HOP-62, 48 h, read-out: Activity
NCI-H460 [12] = test: Growth inhibition of human NCI-H460 cells assessed as cell growth at 10 uM incubated for 48 hrs by sulforhodamine B assay; settings: NCI-H460, 48 h, read-out: Activity
[13] = Growth inhibition of human SF539 cells assessed as cell growth at 10 uM incubated for 48 hrs by sulforhodamine B assay; settings: SF-539, 48 h, read-out: Activity
T47D = test: Growth inhibition of human T47D cells incubated for 48 hrs by sulforhodamine B assay; in short: as §1
[14] = read-out: LC50 (the source's name)
[15] = read-out: pLC50 (the source's name) (converted)

Fc1ccc(-c2nc(Nc3ccc(-c4nc5ccccc5[nH]4)cc3)nc(N3CCOCC3)n2)cc1 gave a growth at 100 µM [1] of -35%, a growth at 100 µM (MDA-MB-468) of -19% and a GI50 ([2]; read-out: GI50) of 2150 nM. It also gave a CC50 [2, 14] of over 100000 nM, a TGI ([2]; read-out: TGI) of 6130 nM and a GI50 ([2]; read-out: pGI50 (converted)) of 2140 nM. It also gave a CC50 [2, 15] of over 100000 nM, a TGI ([2]; read-out: pTGI (converted)) of 6170 nM and a GI50 (KM12; read-out: GI50) of 2060 nM. For the same compound, the CC50 (KM12; [14]) was over 100000 nM, the TGI (KM12; read-out: TGI) was 5690 nM and the GI50 (KM12; read-out: pGI50 (converted)) was 2040 nM. It also gave a CC50 (KM12; [15]) of over 100000 nM, a TGI (KM12; read-out: pTGI (converted)) of 5620 nM and a growth at 0.01 µM [3] of 99%. For the same compound, the growth at 0.1 µM (SR) was 87%, the growth at 10 µM (MDA-MB-231) was -35% and the growth at 10 µM [4] was -53%. The growth at 100 µM (NCI-H460 [5]) was -39%, the growth at 0.1 µM [6] was 94% and the growth at 0.1 µM [7] was 97%. The growth at 100 µM (Malme-3M) was -58%, the growth at 100 µM (NCI/ADR-RES) was -13% and the growth at 0.1 µM (SN12C) was 90%. The growth at 0.01 µM (M14) was 97%, the growth at 1 µM (MDA-MB-435) was 95% and the growth at 1 µM (SK-MEL-5) was 97%. For the same compound, the growth at 1 µM (786-0) was 73%, the growth at 1 µM [8] was 71% and the growth at 1 µM [9] was 83%. For the same compound, the growth at 10 µM (NCI-H226) was -8%, the growth at 10 µM [10] was 2% and the growth at 10 µM (A549) was 11.2%. The growth at 10 µM [11] was -27.3%, the growth at 10 µM (NCI-H460 [12]) was 0.13% and the growth at 10 µM [13] was 0.31%. It also gave a GI50 (T47D; read-out: GI50) of 1880 nM, a TGI (T47D; read-out: TGI) of 4320 nM and a GI50 (T47D; read-out: pGI50 (converted)) of 1860 nM. For the same compound, the TGI (T47D; read-out: pTGI (converted)) was 4370 nM.
Work on Clc1ccc(-c2nc(Nc3ccc(-c4nc5ccccc5[nH]4)cc3)nc(N3CCOCC3)n2)cc1 yielded a growth at 100 µM [1] of -30%, a growth at 100 µM (MDA-MB-468) of -41% and a GI50 ([2]; read-out: GI50) of 217 nM. For the same compound, the TGI ([2]; read-out: TGI) was 573 nM, the GI50 ([2]; read-out: pGI50 (converted)) was 219 nM and the TGI ([2]; read-out: pTGI (converted)) was 575 nM. For the same compound, the GI50 (KM12; read-out: GI50) was 370 nM, the CC50 (KM12; [14]) was 4750 nM and the TGI (KM12; read-out: TGI) was 1410 nM. For the same compound, the GI50 (KM12; read-out: pGI50 (converted)) was 372 nM, the CC50 (KM12; [15]) was 4790 nM and the TGI (KM12; read-out: pTGI (converted)) was 1410 nM. The growth at 0.01 µM [3] was 101%, the growth at 0.1 µM (SR) was -5% and the growth at 10 µM (MDA-MB-231) was -76%. It also gave a growth at 10 µM [4] of -66%, a growth at 100 µM (NCI-H460 [5]) of -33% and a growth at 0.1 µM [6] of 91%. For the same compound, the growth at 0.1 µM [7] was 95%, the growth at 100 µM (Malme-3M) was -16% and the growth at 100 µM (NCI/ADR-RES) was -7%. The growth at 0.1 µM (SN12C) was 92%, the growth at 0.01 µM (M14) was 94% and the growth at 1 µM (MDA-MB-435) was 36%. For the same compound, the growth at 1 µM (SK-MEL-5) was 93%, the growth at 1 µM (786-0) was -78% and the growth at 1 µM [8] was 43%. For the same compound, the growth at 1 µM [9] was 86%, the growth at 10 µM (NCI-H226) was -55% and the growth at 10 µM [10] was -79%. For the same compound, the growth at 10 µM (A549) was -75.2%, the growth at 10 µM [11] was -73.9% and the growth at 10 µM (NCI-H460 [12]) was -80.3%. For the same compound, the growth at 10 µM [13] was -92.7%, the GI50 (T47D; read-out: GI50) was 376 nM and the TGI (T47D; read-out: TGI) was 1720 nM. The GI50 (T47D; read-out: pGI50 (converted)) was 380 nM and the TGI (T47D; read-out: pTGI (converted)) was 1740 nM.
In the case of c1ccc2[nH]c(-c3ccc(Nc4nc(N5CCCCC5)nc(N5CCOCC5)n4)cc3)nc2c1, the growth at 100 µM [1] is reported as -46%, the growth at 100 µM (MDA-MB-468) is reported as -31% and the GI50 ([2]; read-out: GI50) is reported as 2730 nM. For the same compound, the CC50 [2, 14] was over 100000 nM, the TGI ([2]; read-out: TGI) was 7890 nM and the GI50 ([2]; read-out: pGI50 (converted)) was 2750 nM. For the same compound, the CC50 [2, 15] was over 100000 nM, the TGI ([2]; read-out: pTGI (converted)) was 7940 nM and the GI50 (KM12; read-out: GI50) was 2850 nM. It also gave a CC50 (KM12; [14]) of over 100000 nM, a TGI (KM12; read-out: TGI) of 9540 nM and a GI50 (KM12; read-out: pGI50 (converted)) of 2820 nM. The CC50 (KM12; [15]) was over 100000 nM, the TGI (KM12; read-out: pTGI (converted)) was 9550 nM and the growth at 0.01 µM [3] was 97%. For the same compound, the growth at 0.1 µM (SR) was 88%, the growth at 10 µM (MDA-MB-231) was -13% and the growth at 10 µM [4] was -35%. The growth at 100 µM (NCI-H460 [5]) was -45%, the growth at 0.1 µM [6] was 94% and the growth at 0.1 µM [7] was 98%. For the same compound, the growth at 100 µM (Malme-3M) was -80%, the growth at 100 µM (NCI/ADR-RES) was -10% and the growth at 0.1 µM (SN12C) was 94%. It also gave a growth at 0.01 µM (M14) of 95%, a growth at 1 µM (MDA-MB-435) of 95% and a growth at 1 µM (SK-MEL-5) of 97%. The growth at 1 µM (786-0) was 79%, the growth at 1 µM [8] was 89% and the growth at 1 µM [9] was 89%. It also gave a growth at 10 µM (NCI-H226) of 12%, a growth at 10 µM [10] of 9% and a growth at 10 µM (A549) of 13.9%. For the same compound, the growth at 10 µM [11] was -45.2%, the growth at 10 µM (NCI-H460 [12]) was 0.81% and the growth at 10 µM [13] was 7.95%. The GI50 (T47D; read-out: GI50) was 1960 nM, the CC50 (T47D; [14]) was over 100000 nM and the TGI (T47D; read-out: TGI) was 4580 nM. It also gave a GI50 (T47D; read-out: pGI50 (converted)) of 1950 nM, a CC50 (T47D; [15]) of over 100000 nM and a TGI (T47D; read-out: pTGI (converted)) of 4570 nM.
